Source: ChEMBL document CHEMBL1150855, “Five new prenylated stilbenes from the root bark of Lonchocarpus chiricanus” (2001)
Converted amounts (≈) assume the structure as drawn. The source made the active and inactive calls. No cut-off for these calls is given here.

Experiments:
[1] = system: Cladosporium cucumerinum; assay: Antifungal activity against Cladosporium cucumerinum at 100 ug after 2 to 3 days by bioautographic TLC assay; type: functional, organism-based
Method in brief: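 Compounds in dichloromethane (1 mg/mL stock) were geometrically diluted across 1 to 0.015 mg/mL, and 10 µL of each dilution was applied to silica gel TLC plates. Plates were covered with C. cucumerinum in nutritive medium and incubated 2-3 days in moist boxes. The read-out was the minimal amount (µg) giving a clear inhibition zone on a dark gray background, up to 100 µg. Nystatin in MeOH served as the reference.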

[2] = system: Aedes aegypti; assay: Larvicidal activity against Aedes aegypti larvae assessed as minimum concentration required to kill all larvae after 24 hrs by dilution test; type: functional
Method in brief: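 Roughly 10 A. aegypti larvae per tube in tap water. Compound added from geometric dilutions of a 1 mg/100 µL DMSO stock, with the volume made up to 10 mL, for final 50 to 1 ppm. Tubes kept in darkness at 26-28 °C for 24 h, then lethality scored under lab light. Value is the minimal concentration (ppm) killing all larvae.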

[3] = system: Cladosporium cucumerinum; assay: Antifungal activity against Cladosporium cucumerinum after 24 hrs by agar-dilution assay; type: functional
Method in brief: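 Test solutions made by geometric dilution in DMSO from a 3 mg/mL DMSO stock, added to Sabouraud agar in wells at a final 60 to 3 µg/mL. C. cucumerinum suspended in distilled water and spread over the agar. Plates sealed hermetically, 30 °C for 24 h. Value is the MIC (µg/mL). Compound-free growth controls; duplicates; nystatin reference at 10 to 0.1 µg/mL.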

[4] = system: Cladosporium cucumerinum; assay: Antifungal activity against Cladosporium cucumerinum assessed as minimum concentration required to inhibit fungal growth after 2 to 3 days by bioautographic TLC assay; type: functional
Method in brief: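 Stocks at 1 mg/mL in dichloromethane (nystatin in MeOH), geometrically diluted over 1 to 0.015 mg/mL. 10 µL of each dilution applied to silica gel TLC plates. Plates then covered with C. cucumerinum in nutritive medium and held 2-3 days in a moist atmosphere. Clear zones read against a dark grey background. Value is the minimal amount (µg) inhibiting growth; nystatin reference.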

| Compound | Activity [1] | Activity [2] [ppm] | MIC [3] [µg/mL] | Activity [4] [µg] |
| --- | --- | --- | --- | --- |
| COc1cc(/C=C/c2ccccc2)cc(OC)c1 [3,5-O-DIMETHYLPINOSYLVIN] | inactive | 3 |  |  |
| CC(C)=CCc1c(O)cc(/C=C/c2ccccc2)cc1O [CHIRICANINE A] |  | 6 | 30 (≈ 107 µM) | 5 |
| CC1(C)Oc2cc(/C=C/c3ccccc3)cc(O)c2C[C@@H]1O [CHIRICANINE B] | inactive | >50 |  |  |
| COc1c(CC=C(C)C)c(O)cc(/C=C/c2ccccc2)c1CC=C(C)C [CHIRICANINE C] | inactive | >50 |  |  |
| CC(C)=CCc1c(O)cc2c(c1/C=C/c1ccccc1)CC(O)C(C)(C)O2 (stereo unspecified) [CHIRICANINE D] | inactive | >50 |  |  |
| CC(C)=CCc1c(O)cc(O)c(CC=C(C)C)c1/C=C/c1ccccc1 [LONGISTYLINE D] | inactive | 6 |  |  |
| C=C(C)[C@H]1Cc2c(ccc3c2O[C@@H]2COc4cc(OC)c(OC)cc4[C@@H]2C3=O)O1 [ROTENONE] |  | 3 |  |  |
| NYSTATIN |  |  | 1 | 0.2 |
